Measured values: ChEMBL document CHEMBL1154931, “Exploration of a new series of PAR1 antagonists” (Bioorg Med Chem Lett, 2010)
The source made the active and inactive calls. No cut-off for these calls is given here.

Tests used:
[1] = target: T1, Proteinase-activated receptor 1 (Homo sapiens) (UniProt P25116); assay: Antagonist activity at PAR1 expressed in CHO cells assessed as inhibition of SFLLR-NH2-induced calcium release at 10 uM by FLIPR assay; format: functional, cell-based
T1 sequence (whole entry): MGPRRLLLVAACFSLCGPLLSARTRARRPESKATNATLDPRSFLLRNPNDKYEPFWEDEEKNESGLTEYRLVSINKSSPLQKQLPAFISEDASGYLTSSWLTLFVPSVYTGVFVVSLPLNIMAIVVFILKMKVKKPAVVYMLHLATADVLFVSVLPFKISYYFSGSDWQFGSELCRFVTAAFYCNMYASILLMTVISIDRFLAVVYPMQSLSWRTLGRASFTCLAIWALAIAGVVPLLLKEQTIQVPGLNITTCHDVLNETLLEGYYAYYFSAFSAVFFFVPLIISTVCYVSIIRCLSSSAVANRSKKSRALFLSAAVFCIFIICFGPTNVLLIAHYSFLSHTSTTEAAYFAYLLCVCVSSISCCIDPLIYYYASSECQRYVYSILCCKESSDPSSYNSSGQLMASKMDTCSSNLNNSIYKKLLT
Outline: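 Calcium release triggered by 1 µM SFLLR-NH₂; test compound at 10 µM, read as % inhibition of the agonist response. Values are mean SEM of at least two independent determinations, each run in triplicate.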

[2] = target: T2, Proteinase-activated receptor 1 (Homo sapiens, UniProt P25116); assay: (§1) Antagonist activity at PAR1 expressed in CHO cells assessed as inhibition of SFLLR-NH2-induced calcium release by FLIPR assay; format: functional, cell-based; settings: read-out: pA2 (converted)
T2 sequence (P25116 whole entry): T1 sequence (whole entry)
Outline: (§2)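 Concentration-response study in the same calcium-release screen, with release induced by 1 µM SFLLR-NH₂. Used to separate partial from fully competitive antagonists; pA₂ was derived for full antagonists only.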

[3] = Antiaggregatory activity in human platelets assessed as inhibition of SFLLR-induced aggregation; format: functional, Platelet
Rattus norvegicus = assay: Antithrombotic activity in rat assessed as increase in occlusion time of arteriovenous shunt at 1.25 mg/kg, iv; format: functional
Outline: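 Arteriovenous extracorporeal shunt in anesthetized rats, compound dosed at 1.25 mg/kg. Read-out is % increase of occlusion time.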

[4] = target: T1, Proteinase-activated receptor 1 (Homo sapiens); assay: as §1; format: functional, cell-based; outline: as §2

With `O=C(/C=C\c1c(F)cccc1F)N1CCC(NCc2ccc(F)cc2)C(F)C1` (stereo not drawn) the inhibition [1] was 25%.
`O=C(/C=C/c1ccccc1Cl)c1ccc(NC2CCCC2)nc1` showed an inhibition [1] of 11%.
For `O=C(c1cc2ccccc2[nH]1)N1CCN(Cc2ccccc2)CC1`, the inhibition [1] was 2%.
Compound `N#Cc1ccccc1/C=C\C(=O)N1CCC(NCc2ccc(F)cc2)C(F)C1` (stereo not drawn) has an inhibition [1] of 40%.
`Cc1cccc(-c2ccc(C(=O)/C=C/c3ccccc3Cl)cn2)c1C` gave an inhibition [1] of 32%.
`O=C(/C=C/c1c(F)cccc1F)c1ccc(NC2CCCCC2)nc1` showed an inhibition [1] of 41%.
Work on `O=C(/C=C/c1c(F)cccc1F)c1ccc(N2CCCC2)nc1` yielded an inhibition [1] of 20%.
`N#Cc1ccccc1/C=C/c1c(N2CCN(Cc3ccsc3)CC2)c(=O)c1=O` showed a Kb [2] of 389 nM, a pKb [3] of 4 and an inhibition [1] of 97%.
`Cc1cccc(-c2ccc(C(=O)/C=C/c3c(F)cccc3F)nc2)c1C` gave an inhibition [1] of 40%.
Work on `O=C(c1cc2ccccc2o1)N1CCN(Cc2ccccc2)CC1` yielded an inhibition [1] of 1%.
Compound `O=c1c(/C=C/c2ccccc2Cl)c(N2CCN(Cc3ccc(F)cc3)CC2)c1=O` has an inhibition [1] of 23%.
Work on `Cc1cccc(-c2ccc(C(=O)/C=C/c3c(F)cccc3F)cn2)c1C` yielded an inhibition [1] of 74%.
`O=C(c1cc2c(F)cccc2s1)N1CCN(Cc2ccccc2)CC1` showed an inhibition [1] of 4%.
In the case of `N#Cc1ccccc1/C=C/C(=O)c1ccc(NC2CCCC2)nc1`, the Activity (Rattus norvegicus) is reported as 28%, the Kb [2] is reported as 933 nM and the pKb [3] is reported as 5.05. It also gave an inhibition [1] of 84%.
In the case of `N#Cc1ccccc1/C=C/C(=O)c1ccc(NC2CCCCC2)nc1`, the inhibition [1] is reported as 53%.
Work on `N#Cc1ccccc1/C=C\C(=O)N1CCC(N(Cc2ccc(F)cc2)Cc2ccccn2)C(F)C1` (stereo not drawn) yielded an Activity (Rattus norvegicus) of 53%, a Kb [2] of 589 nM and a pKb [3] of 5.68. The inhibition [1] was 68%.
Compound `O=C(C1=Cc2ccccc2OC1)N1CCN(Cc2ccc(F)cc2)CC1` has an inhibition [1] of 16%.
In the case of `N#Cc1ccccc1/C=C/C(=O)c1ccc(N2CC=CC2)cn1`, the inhibition [1] is reported as 52%.
In the case of `O=c1c(/C=C/c2ccccc2Cl)c(N2CCN(Cc3ccccc3)CC2)c1=O`, the pA2 [4] is reported as “Active” and the inhibition [1] is reported as 85%.
Work on `N#Cc1ccccc1/C=C/C(=O)N1CCC(N(Cc2ccc(F)cc2)Cc2ccccn2)C(F)C1` (stereo not drawn) yielded an inhibition [1] of 33%.
With `O=C(/C=C/c1c(F)cccc1F)N1CCC(NCc2ccc(F)cc2)CC1` the inhibition [1] was 0%.
`O=C(/C=C/c1ccccc1Cl)N1CCN(Cc2ccc(F)cc2)CC1` gave an Activity (Rattus norvegicus) of 28%, a Kb [2] of 380 nM and a pKb [3] of 5.52. For the same compound, the inhibition [1] was 93%.
In the case of `O=c1c(/C=C/c2ccccc2Cl)c(N2CCN(CC3CCCCC3)CC2)c1=O`, the inhibition [1] is reported as 41%.
With `Cn1c(C(=O)N2CCN(Cc3ccccc3)CC2)cc2ccccc21` the inhibition [1] was 11%.
Work on `O=C(/C=C/c1c(F)cccc1F)c1ccc(N2CC=CC2)cn1` yielded an inhibition [1] of 60%.
In the case of `O=C(/C=C\c1ccccc1Cl)N1CCC(Nc2ccc(F)cc2)C(F)C1` (stereo not drawn), the Kb [2] is reported as 389 nM, the pKb [3] is reported as 4 and the inhibition [1] is reported as 85%.
`N#Cc1ccccc1/C=C/c1c(N2CCN(CC3CCCCC3)CC2)c(=O)c1=O` gave a Kb [2] of 427 nM, a pKb [3] of 4 and an inhibition [1] of 84%.
For `O=C(/C=C/c1ccccc1Cl)c1ccc(N2CC=CC2)cn1`, the inhibition [1] was 13%.
In the case of `O=c1c(/C=C/c2ccccc2Cl)c(N2CCN(Cc3ccsc3)CC2)c1=O`, the inhibition [1] is reported as 27%.
With `O=C(/C=C/c1ccccc1Cl)c1ccc(NC2CCCCC2)nc1` the pA2 [4] was “Active” and the inhibition [1] was 97%.
`O=C(/C=C\c1ccccc1Cl)N1CCC(N(Cc2ccc(F)cc2)Cc2ccccn2)C(F)C1` (stereo not drawn) gave an inhibition [1] of 23%.
